Screening data: PubChem BioAssay, several laboratories
HIV Rev-RRE inh: inhibitors of HIV-1 Rev-RRE RNA interaction; P05866; Rev peptide-RRE RNA binding, FRET; inhibition, % at 8 µM; 97,000 compounds, 0.79% hits;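 active = inhibition above the screen-wide mean plus 3 SD, cut at about 35% in these data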
Target sequence (P05866 whole entry, looked up): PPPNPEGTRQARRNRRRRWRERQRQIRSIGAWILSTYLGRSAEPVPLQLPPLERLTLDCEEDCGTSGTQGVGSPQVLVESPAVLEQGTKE
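Probe or stimulus: fluorescein-Rev peptide as binding partner; assay system: Cy5-tagged RRE RNA duplex with fluorescein-tagged Rev peptide; timing: 5 min compound–RNA preincubation, then 15 min with peptide, 25 °C; medium: HEPES pH 7.5 buffer with KCl, MgCl2, NaCl and EDTA; signal: fluorescein-to-Cy5 FRET, 480 nm excitation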
Cav32 inh: blocks human Cav3.2 T-type calcium channel; O95180; 100,000 compounds, 4% hits; B-score at 10 µM; Cav3.2-expressing cells, Fluo-4 calcium fluorescence FDSS; stronger effect = lower value;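 active = single-dose well whose peak fluorescence ratio is a statistical outlier from its plate by either plate-standardised score or position-corrected B-score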
PLK1 inh: PLK1 (human) kinase inhibition; recombinant PLK1 kinase, TR-FRET peptide phosphorylation; inhibition, % at 10 µM; 97,000 compounds, 0.53% hits; AID 619;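 active = inhibition of 50% or more in the single-concentration screen; inactive = inhibition below 50%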
Target sequence (P53350 whole entry, looked up): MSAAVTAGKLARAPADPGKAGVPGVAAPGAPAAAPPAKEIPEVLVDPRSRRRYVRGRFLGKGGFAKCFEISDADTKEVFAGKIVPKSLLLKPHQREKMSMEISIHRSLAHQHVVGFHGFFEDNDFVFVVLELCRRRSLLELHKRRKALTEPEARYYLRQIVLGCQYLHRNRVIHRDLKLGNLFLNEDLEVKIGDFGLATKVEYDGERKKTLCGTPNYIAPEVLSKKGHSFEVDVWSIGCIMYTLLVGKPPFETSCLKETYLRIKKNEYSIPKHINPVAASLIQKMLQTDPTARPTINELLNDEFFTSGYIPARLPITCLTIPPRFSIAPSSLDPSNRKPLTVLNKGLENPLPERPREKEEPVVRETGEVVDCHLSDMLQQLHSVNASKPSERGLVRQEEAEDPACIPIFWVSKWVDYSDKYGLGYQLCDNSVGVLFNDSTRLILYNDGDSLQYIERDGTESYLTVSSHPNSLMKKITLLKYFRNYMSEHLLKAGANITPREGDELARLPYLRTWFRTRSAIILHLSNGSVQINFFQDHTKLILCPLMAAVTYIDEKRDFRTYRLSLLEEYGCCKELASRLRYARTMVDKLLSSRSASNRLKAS
PTK2B oligo ant: Pyk2 (human) oligomerization antagonism | Q14289 | Q293 cells, Pyk2 FERM NanoBiT luminescence; stronger effect = lower value | z-score (the deposit names both 25 µM and 10 µM) | 99,000 compounds, 0.83% hits;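 active = Z-score of -3 or lower, scaled per plate to the spread of control and sample wells; inactive = z-score above -3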;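 also: negative z-score means lost luminescence so less FERM oligomerization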
Plk1 PBD FP: Plk1 (human) PBD binding inhibition. 97,000 compounds, 0.13% hits. AID 693. inhibition, %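 (tested at about 20 µM)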. P53350. Plk1 PBD phosphopeptide binding, fluorescence polarization; in the data active = inhibition above about 34%, passing the limit was not always enough
FAK inh: blocks human focal adhesion kinase activity; Q05397; biochemical FAK kinase activity assay; inhibition, %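 (tested at 7 µM)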; 97,000 compounds, 0.84% hits; AID 727; in the data active = inhibition above about 19%
Large screens that a line does not name were inactive; [ ] = another dose, or the depositor's remark. Hits are enriched below; roughly 5.8% of the tested compounds scored in any of these assays.

CCOC(=O)c1sc(NC(=O)Cn2nnc3sc4c(c3c2=O)CCCC4)nc1C	Cav32 inh -4.6
C=CCn1c2ccccc2c2nnc(SCC(=O)Nc3c(C)n(C)n(-c4ccccc4)c3=O)nc21	Cav32 inh 3.8
CCn1ncc(/C=N\NC(=O)c2ccc3c(c2)c(C)c(C)n3Cc2ccccc2)c1C	Cav32 inh -5.7
C=CCCCCCCCCc1nc(=S)[nH][nH]1	Cav32 inh -5.2
CC(C)Sc1nc2c(c(=O)n(C)c(=O)n2C)n1Cc1ccc(Cl)cc1	Cav32 inh -4.5
CC(C)[C@H](NC(=O)OC(C)(C)C)c1nnc(SCC(=O)Nc2ccc(Br)cc2)o1	Cav32 inh -6.7
CCOc1ccc(C2Sc3ccccc3NC3=C2C(=O)OC3)cc1 (stereo unspecified)	Cav32 inh -4.1
CC1(c2ccccc2)CC2CC(c3ccccc3)N1O2 (stereo unspecified)	none
O=c1cc(CN2CCN(S(=O)(=O)c3ccc4c(c3)OCCO4)CC2)c2ccc(O)cc2o1	PTK2B oligo ant -3.87
Cc1cccc(NC(=O)c2ccc(C3SCC(=O)N3CCc3ccccc3)cc2)c1C (stereo unspecified)	Cav32 inh -4.5
CCOC(=O)N1CCC(NC(=O)CSCc2nc(-c3cccc(OC)c3)oc2C)CC1	none
COc1cccc(NC(=O)C2CCCN(S(=O)(=O)c3cccc4nsnc34)C2)c1 (stereo unspecified)	none
CCN1CCN(C(=O)Nc2cccc3ccccc23)CC1	PTK2B oligo ant -3.2
CCCC(C)C(=O)Nc1ccc2c(c1)OCCO2 (stereo unspecified)	none
CCN(CC)S(=O)(=O)c1ccc(NS(=O)(=O)c2ccc(C)c(C)c2)cc1	Cav32 inh -4.3
Cc1nn2c(=O)c(NC(=O)c3ccc(F)cc3)cnc2s1	none
O=C(NC1CCCC1)c1nc2c(nnn2Cc2ccccc2Cl)c(=O)[nH]1	Cav32 inh -3.4
Cc1cc(NC(=O)c2cc(C(C)C)on2)nn1Cc1ccc(Cl)cc1	Cav32 inh -7.1 (no result: PTK2B oligo ant)
COc1cc(CNCc2ccccn2)ccc1OCc1ccc(Cl)cc1Cl	none
CCCN(CCC)S(=O)(=O)c1ccc(NS(=O)(=O)c2ccc(F)cc2)cc1	Cav32 inh -3.9
Cc1cc(C)nc(SCc2nnc(SCC(=O)Nc3ccc(C)c(C)c3)n2Cc2ccco2)n1	Cav32 inh -8
O=S(Cc1cc(Oc2ccccc2)nc(-c2ccccc2)n1)c1ccccc1 (stereo unspecified)	Cav32 inh -6.6
CN(C)c1ccc(NC(=O)CC(NCc2ccccn2)C(=O)O)cc1 (stereo unspecified)	none (no result: HIV Rev-RRE inh, Cav32 inh, PLK1 inh, Plk1 PBD FP, FAK inh)
Cc1sc(NC(=O)C2CCCCC2C(=O)O)c(C(N)=O)c1-c1ccccc1 (stereo unspecified)	none
COc1ccc(NC(=O)[C@@H]2CC=C[C@@H]3CCN(C4CCCCC4)C(=O)[C@@H]32)cc1	none (no result: HIV Rev-RRE inh, PLK1 inh, PTK2B oligo ant, Plk1 PBD FP, FAK inh)
N#Cc1c(N2CCCCC2)nc(N)c2c(N)nc3c(c12)CC(c1ccccc1)O3 (stereo unspecified)	none
Cc1cc2n(n1)C(c1ccc(N(C)C)cc1)Nc1ccccc1-2 (stereo unspecified)	Cav32 inh -7.18
COc1ccccc1C(=O)N1CCN(c2ccccn2)CC1	none (no result: Cav32 inh)
CC(C)Cn1c(CN(C)Cc2ccccc2)nc2c1c(=O)n(C)c(=O)n2C	none (no result: PTK2B oligo ant)
O=C(Nc1ccc(-c2nc3c(ccc4ccccc43)o2)cc1)c1ccco1	none
Clc1ccc2c(c1)C(c1cccs1)=NNC(c1cccnc1)=N2	none (no result: Cav32 inh)
CCCCOC(=O)Nc1ccc(C)c(Cl)c1	none (no result: Cav32 inh)
CCOc1ccc(-c2nnc3n2N=C(c2ccc(OC)cc2)CS3)cc1	none
CCCCN(CC(=O)Nc1c(C)cccc1CC)C(=O)SCC	Cav32 inh -3.8
CCN(Cc1ccccc1)S(=O)(=O)c1ccc(C(=O)Nc2nnc(C3CC3)o2)cc1	Cav32 inh -5.6 (no result: HIV Rev-RRE inh, PTK2B oligo ant, FAK inh)
Cc1ccc(OCC(=O)Nc2ccc(F)cc2)cc1C	none
CCOC(=O)CN1C(=O)N[C@H](c2ccc(Br)cc2)C(C(C)=O)=C1C	none (no result: HIV Rev-RRE inh, PLK1 inh, PTK2B oligo ant, Plk1 PBD FP, FAK inh)
Fc1ccc(Cn2c(SCc3ccc(F)c(F)c3)nnc2C(F)(F)F)cc1	Cav32 inh -3.8
COc1ccccc1OCC(=O)Nc1cccc(C(=O)N2CCOCC2)c1	none
N#CC12C(N)=NC3(OCCO3)C1(C#N)C1=C(CCC1)NC2c1ccccc1 (stereo unspecified)	none
Cc1ccc(C2C(C#N)=C(N)SC(N)=C2C#N)c(C)c1	none (no result: HIV Rev-RRE inh, PLK1 inh, Plk1 PBD FP, FAK inh)
O=C(CCNS(=O)(=O)c1ccc(Br)s1)N1CCN(c2ccccc2)CC1	Cav32 inh -5.5
Cc1cccc(NS(=O)(=O)c2ccc3c(c2)Cc2cc(S(=O)(=O)Nc4cccc(C)c4C)ccc2-3)c1C	none (no result: HIV Rev-RRE inh, Cav32 inh, PLK1 inh, Plk1 PBD FP, FAK inh)
NC(=O)C1CCN(C2CC(=O)N(c3ccc(F)c(Cl)c3)C2=O)CC1 (stereo unspecified)	none
Nc1nncn1C(=O)CCCOc1ccc(Cl)cc1Cl	none (no result: HIV Rev-RRE inh, PLK1 inh, Plk1 PBD FP, FAK inh)
COc1ccc(/C(C)=N/OCC(=O)N2CC3(C)CC2CC(C)(C)C3)cc1 (stereo unspecified)	none (no result: HIV Rev-RRE inh, Cav32 inh, PLK1 inh, Plk1 PBD FP, FAK inh)
Cc1oc(-c2ccccc2Cl)nc1CSCC(=O)N1CCCC1	none
CCOC(=O)C1CCCN(C(=O)C2c3ccccc3Oc3ccccc32)C1 (stereo unspecified)	Cav32 inh -5.8
CCOC(=O)N1CCC(Nc2ccc3nnc(-c4ccccc4)n3n2)CC1	Cav32 inh 2.7 (no result: PTK2B oligo ant)
CCn1c(=NC(=O)CSC(C)=O)sc2ccccc21	Cav32 inh -7.3
Cc1ccc(N(CC(=O)Nc2ccccc2-c2ccccc2)S(=O)(=O)c2ccccc2)cc1	PTK2B oligo ant -3.9
COc1cc(C2C(C(N)=O)=C(C)Nc3nc(CCCO)nn32)cc(OC)c1OC (stereo unspecified)	none (no result: HIV Rev-RRE inh, PTK2B oligo ant, FAK inh)
O=C(c1nnc(Cc2ccc(Cl)cc2)o1)N1CCc2ccccc2C1	Cav32 inh -5.7 (no result: HIV Rev-RRE inh, PLK1 inh, PTK2B oligo ant, Plk1 PBD FP, FAK inh)
Cc1nnc(SCC(=O)Nc2ccccc2NC(=O)CSc2nnc(C)s2)s1	none
CCn1c(CNc2ccc(Cl)cc2)nnc1SCc1ccc(C)cc1	Cav32 inh -3.8
Cc1ccc2c(n1)sc1c(-c3ccccc3)c(C#N)c(N)nc12	none
Cc1cc(=O)oc2ccc(OCC(=O)N(Cc3ccc(F)cc3)Cc3ccco3)cc12	Cav32 inh -5.1
O=C(Nc1nc2ccccc2[nH]1)C12CC3CC(CC(C3)C1)C2	none
